The subject of experiment [1] is Staphylococcus aureus. The experiment can be described thus: Antibacterial activity against methicillin-resistant Staphylococcus aureus 2658 RCMB after 18 hrs by broth microdilution assay. It is filed as functional. The essentials:
(§1)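 Broth microdilution: inoculum from 0.5 McFarland suspension diluted to about 5 × 10^5 CFU/mL. Media were cation-adjusted Mueller-Hinton broth for staphylococci, brain heart infusion for E. faecium, and tryptone soya broth for E. faecalis, S. pneumoniae and L. monocytogenes.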
(In broth dilution the organism is exposed to a series of concentrations in liquid medium.)

Experiment [2] concerns Staphylococcus aureus. Description: Antibacterial activity against methicillin-resistant Staphylococcus aureus NRS123 USA400 assessed as change in MIC after 14 serial passages by broth microdilution assay.
Experiment [3] concerns Enterococcus faecium. The experiment can be described thus: Antibacterial activity against vancomycin-resistant Enterococcus faecium ATCC 700221 after 18 hrs by broth microdilution assay. Format: functional. Particulars: ATCC 700221, 18 h. The essentials: as §1
In experiment [4] the test system is Enterococcus faecium. Description: Bactericidal activity against vancomycin-resistant Enterococcus faecium ATCC 700221 incubated fo 18 hrs followed by re-plating on tryptic soy agar plates at 37 degC for 18 hrs by broth microdilution assay. The following applies: ATCC 700221, 18 h.
The test system of experiment [5] is Staphylococcus aureus. The experiment can be described thus: Bactericidal activity against vancomycin-resistant Staphylococcus aureus VRS10 incubated fo 18 hrs followed by re-plating on tryptic soy agar plates at 37 degC for 18 hrs by broth microdilution assay. The following applies: VRS10, 18 h. It is filed as functional.
Experiment [6] deals with Enterococcus faecalis. Description: Bactericidal activity against vancomycin-resistant Enterococcus faecalis ATCC 51299 incubated fo 18 hrs followed by re-plating on tryptic soy agar plates at 37 degC for 18 hrs by broth microdilution assay. It is filed as functional. Particulars: ATCC 51299, 18 h.
Experiment [7] concerns Staphylococcus aureus. The experiment can be described thus: Inhibition of biofilm formation in methicillin-resistant Staphylococcus aureus NRS384 USA300 at 1 time MIC after 24 hrs by crystal violet staining-based spectrophotometric analysis relative to control. Further details: scale not given: the % may be the effect or the level left.

In brackets after ≈: the same amount, converted by molar mass.

For `Cc1nc(-c2ccc(C(C)(C)C)cc2)sc1-c1ccnc(N=C(N(C)C)N(C)C)n1`, the MIC in experiment [1] is over 50 µg/mL. Same read-out and setting: with `Cc1nc(-c2ccc(C(C)(C)C)cc2)sc1-c1ccnc(NC(=N)N)n1` the figure was 1.56 µg/mL (≈ 4.26 µM); with `CCNc1nccc(-c2sc(-c3ccc(C(C)(C)C)cc3)nc2C)n1`, over 50 µg/mL. On the same count and under the same terms, the same measure for `Cc1nc(-c2ccc(C(C)(C)C)cc2)sc1-c1ccnc(NC2CCCC2)n1`: over 50 µg/mL; for `Cc1nc(-c2ccc(C(C)(C)C)cc2)sc1-c1ccnc(NC(=N)N2CCN(C)CC2)n1`: 3.12 µg/mL (≈ 6.94 µM). Still for that read-out and setting: the same measure for `CNC(=N)Nc1nccc(-c2sc(-c3ccc(C(C)(C)C)cc3)nc2C)n1`: 1.56 µg/mL (≈ 4.1 µM).

As for `CO[C@H]1/C=C/O[C@@]2(C)Oc3c(C)c(O)c4c(O)c(c(/C=N/N5CCN(C)CC5)c(O)c4c3C2=O)NC(=O)/C(C)=C\C=C\[C@H](C)[C@H](O)[C@@H](C)[C@@H](O)[C@@H](C)[C@H](OC(C)=O)[C@@H]1C` [RIFAMPIN], in experiment [2], the Ratio was over 500000. The compound `Cc1nc(-c2ccc(C(C)(C)C)cc2)sc1-c1ccnc(NC(=N)N2CCCC2)n1` showed an MIC in experiment [1] of 50 µg/mL (≈ 119 µM).

Compound `Cc1nc(-c2ccc(C(C)(C)C)cc2)sc1-c1ccnc(N2CCCC2)n1` yielded an MIC in experiment [1] of over 50 µg/mL. Turning to `Cc1nc(-c2ccc(C(C)(C)C)cc2)sc1-c1ccnc(-c2cccnc2)n1`, the MIC in experiment [1] is over 50 µg/mL.

For the compound `CN[C@H](CC(C)C)C(=O)N[C@H]1C(=O)N[C@@H](CC(N)=O)C(=O)N[C@H]2C(=O)N[C@H]3C(=O)N[C@H](C(=O)N[C@H](C(=O)O)c4cc(O)cc(O)c4-c4cc3ccc4O)[C@H](O)c3ccc(c(Cl)c3)Oc3cc2cc(c3O[C@@H]2O[C@H](CO)[C@@H](O)[C@H](O)[C@H]2O[C@H]2C[C@](C)(N)[C@H](O)[C@H](C)O2)Oc2ccc(cc2Cl)[C@H]1O` [VANCOMYCIN], the MIC in experiment [3] was over 64 µg/mL. In addition, the figures for the MBC in experiment [4], in experiment [5] and in experiment [6] were over 64 µg/mL, over 64 µg/mL and 64 µg/mL (≈ 44.2 µM), respectively. Moreover, the Activity in experiment [7] is reported as 3%.

As usually defined, the MIC is the lowest concentration found to suppress growth. In general, MBC refers to the lowest tested concentration that kills the bacteria rather than only halting them.

These data come from ChEMBL document CHEMBL4229382, “Phenylthiazoles with tert-Butyl side chain: Metabolically stable with anti-biofilm activity” (Eur J Med Chem, 2018).
